Data on three compounds can be found in ChEMBL document CHEMBL1157825, “1-(2-Ethoxyethyl)-1H-pyrazolo[4,3-d]pyrimidines as potent phosphodiesterase 5 (PDE5) inhibitors” (Bioorg Med Chem Lett, 2010).

The data set can be described thus: Volume of distribution at steady state in Beagle dog at 0.2 to 0.5 mg/kg, iv. The data set is classed as ADME, organism-based, Canis lupus familiaris. To be noted: in vivo, read-out: Vdss. Also noted: dose 0.2-0.5 mg/kg, route intravenous. Put shortly:
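Single IV dose of 0.2–0.5 mpk given to 10 kg beagles. Half-life reported in h, clearance in mL/min/kg and Vdss in L/kg.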
With `CCOCCn1nc(CC)c2nc(N3CCC(C(=O)O)CC3)nc(Nc3cc(C)ccn3)c21`, the Vd worked out at 3.8 L/kg. For `CCOCCn1nc(CC)c2nc(N3CCC(N)CC3)nc(Nc3cc(C)ccn3)c21` the value was 50.4 L/kg. The result for `CCOCCn1nc(CC)c2nc(N3CCN(C)CC3)nc(Nc3cc(C)ccn3)c21` reads 11.4 L/kg.
